# Experimental data published in ChEMBL document CHEMBL4715714, “Design, synthesis and biological evaluation of thiosemicarbazones, hydrazinobenzothiazoles and arylhydrazones as anticancer agents with a potential to overcome multidrug resistance” (Eur J Med Chem, 2016).
# Active and inactive are the calls of the source. The rule behind the calls is not given here.
# What was measured:
# KB-V1 = assay: Cytotoxicity against human KB-V1 cells assessed as inhibition of cell proliferation incubated for 72 hrs by MTT assay; type: functional, cell-based; settings: KB-V1, 72 h
# How it was run: (§1)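 Cells were seeded (10000/well for A2780, 5000/well for MES-SA/Dx5 and KB-3-1/V1) and left to attach 12 h, then exposed to compound for 72 h. Medium was removed, and MTT (0.83 mg/mL) was added for 1 h at 37 °C. Cells were lysed in DMSO and absorbance read at 540 nm. Signal was corrected for unstained lysate background, normalized to untreated cells, and IC50 taken from a sigmoidal dose-response fit.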
# KB 3-1 = assay: Cytotoxicity against human KB-3-1 cells assessed as inhibition of cell proliferation incubated for 72 hrs by MTT assay; type: functional, cell-based; settings: KB 3-1, 72 h; how it was run: as §1
# MES-SA/Dx5 [1] = assay: Cytotoxicity against human MES-SA/DX5 cells assessed as inhibition of cell proliferation incubated for 72 hrs by MTT assay; type: functional, cell-based; settings: for IC50: MES-SA/Dx5, 72 h; how it was run: as §1
# MES-SA [2] = assay: Cytotoxicity against human MES-SA cells transfected with mCherry fluorescent protein assessed as inhibition of cell proliferation incubated for 72 hrs by fluorescent assay; type: functional, cell-based
# How it was run: (§2)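 MES-SA and MES-SA/Dx5 cells were made to stably express mCherry by lentiviral transduction. Cells were seeded at 5000 (96-well) or 2500 (384-well) per well, allowed to attach 24 h, then treated with compound dilutions for 72 h. Viability was read as fluorescence, excitation 585 nm, emission 610 nm.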
# MES-SA/Dx5 [3] = assay: Cytotoxicity against human MES-SA/DX5 cells transfected with mCherry fluorescent protein assessed as inhibition of cell proliferation incubated for 72 hrs by fluorescent assay; type: functional, cell-based; settings: Homo sapiens, MES-SA/Dx5, 72 h; how it was run: as §2
# [4] = Cytotoxicity against human A2780adr cells assessed as inhibition of cell proliferation incubated for 72 hrs by MTT assay; type: functional, cell-based; settings: A2780 ADR; how it was run: as §1
# MES-SA [5] = assay: Cytotoxicity against human MES-SA cells assessed as inhibition of cell proliferation incubated for 72 hrs by MTT assay; type: functional, cell-based; how it was run: as §1
# A2780 = assay: Cytotoxicity against human A2780 cells assessed as inhibition of cell proliferation incubated for 72 hrs by MTT assay; type: functional, cell-based; settings: A2780, 72 h; how it was run: as §1
# MES-SA/Dx5 [6] = assay: Cytotoxicity against human MES-SA/DX5 cells transfected with mCherry fluorescent protein incubated for 72 hrs in presence of efflux pump inhibitor, Tariquidar by fluorescence assay; type: functional, cell-based
# How it was run: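 The mCherry-expressing cells (lentiviral) were seeded at 5000 or 2500 per well, attached for 24 h, and exposed 72 h to compounds with Tariquidar coadministered. Live-cell signal was fluorescence at 585 nm excitation and 610 nm emission.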
# [7] = Selectivity ratio of IC50 for human MES-SA cells transfected with mCherry to IC50 for human MES-SA/DX5 cells transfected with mCherry incubated for 72 hrs by fluorescent assay; type: functional
# MES-SA/Dx5 [8] = assay: Cytotoxicity against human MES-SA/DX5 cells incubated for 72 hrs in presence of efflux pump inhibitor, Tariquidar by MTT assay; type: functional, cell-based
# How it was run: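 Run as the 72 h MTT viability readout (12 h attachment, MTT 0.83 mg/mL for 1 h, DMSO lysis, A540), with the P-gp inhibitor Tariquidar at 1 µM co-present. IC50 came from sigmoidal fits of 2 to 4 independent experiments.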
# [9] = Selectivity ratio of IC50 for human MES-SA cells to IC50 for human MES-SA/DX5 cells incubated for 72 hrs by MTT assay; type: functional
# How it was run: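 The selectivity ratio is the IC50 in P-gp-negative parental cells divided by the IC50 in the P-gp-positive resistant partner.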
# [10] = Homo sapiens, MES-SA, 72 h, read-out: IC50
# [11] = Homo sapiens, MES-SA, 72 h, read-out: pIC50 (converted)
Structure (SMILES),IC50 (MES-SA [2]; [10]) [nM],IC50 (MES-SA/Dx5 [3]; read-out: IC50) [nM],IC50 (MES-SA [2]; [11]) [nM],IC50 (MES-SA/Dx5 [3]; read-out: pIC50 (converted)) [nM],other results
COc1ccc(NC(=S)N/N=C/c2ccccc2O)cc1,2670,1850,–,–,IC50 (KB-V1; read-out: IC50): 4870 nM; IC50 (KB-V1; read-out: pIC50 (converted)): 5010 nM; IC50 (KB 3-1; read-out: IC50): 5020 nM; IC50 (KB 3-1; read-out: pIC50 (converted)): 5010 nM; IC50 (MES-SA/Dx5 [1]; read-out: IC50): 3500 nM; IC50 (MES-SA/Dx5 [1]; read-out: pIC50 (converted)): 3470 nM; IC50 ([4]; read-out: IC50): 6950 nM; IC50 ([4]; read-out: pIC50 (converted)): 6920 nM; IC50 (MES-SA [5]; read-out: IC50): 3910 nM; IC50 (MES-SA [5]; read-out: pIC50 (converted)): 3800 nM; IC50 (A2780; read-out: IC50): 5470 nM; IC50 (A2780; read-out: pIC50 (converted)): 5370 nM
C/C(=N\NC(=S)Nc1ccccc1C(F)(F)F)c1ccccn1,33,161,32.4,141,–
COc1ccc(O)c(/C=N/Nc2nc3ccccc3s2)c1,14900,11600,13200,9330,–
COc1ccc(O)c(/C(C)=N/Nc2nc3ccccc3s2)c1,50700,15400,50100,14100,Activity (MES-SA/Dx5 [6]): Active; Ratio IC50 [7]: 4.71
O=[N+]([O-])c1ccc(O)c(/C=N/NC(=S)Nc2cccc(C(F)(F)F)c2)c1,16400,11900,–,–,–
Oc1ccccc1/C=N/NC(=S)Nc1cccc(C(F)(F)F)c1,5070,4080,–,–,–
C/C(=N\Nc1ccccn1)c1ccc2ccccc2n1,480,380,479,347,–
O=C1Nc2ccccc2/C1=N/NC(=S)Nc1cccc(C(F)(F)F)c1,3340,1950,–,–,Activity (MES-SA/Dx5 [6]): inactive; Activity (MES-SA/Dx5 [8]): inactive; IC50 (MES-SA/Dx5 [1]; read-out: IC50): 1400 nM; Ratio IC50 [7]: 2.42; IC50 (MES-SA [5]; read-out: IC50): 2060 nM; Ratio IC50 [9]: 1.44
C/C(=N\Nc1nc2ccccc2s1)c1ccccc1N,46200,19000,–,–,IC50 (MES-SA/Dx5 [1]; read-out: IC50): 28000 nM; IC50 (MES-SA/Dx5 [1]; read-out: pIC50 (converted)): 27500 nM; Ratio IC50 [7]: 2.41; IC50 (MES-SA [5]; read-out: IC50): 45600 nM; IC50 (MES-SA [5]; read-out: pIC50 (converted)): 44700 nM; Ratio IC50 [9]: 1.64
O=C1Nc2ccccc2/C1=N/Nc1nc2ccccc2s1,–,–,–,–,pIC50 (MES-SA/Dx5 [1]): inactive; IC50 (MES-SA [2]; mes-sa): Not Active; pIC50 (MES-SA [5]): inactive
FC(F)(F)c1ccccc1NC(=S)N/N=C/c1ccccn1,130,160,120,138,–
C/C(=N\NC(=S)Nc1ccccc1C)c1ccccn1,30,92,29.5,87.1,–
Oc1ccccc1/C=N/NC(=S)Nc1ccccc1,14000,6450,11500,4790,Activity (MES-SA/Dx5 [6]): Active; Ratio IC50 [7]: 2.23
C(=N\Nc1nc2ccccc2s1)/c1ccccn1,2700,3360,2690,3090,IC50 (KB-V1; read-out: IC50): 840 nM; IC50 (KB-V1; read-out: pIC50 (converted)): 813 nM; IC50 (KB 3-1; read-out: IC50): 650 nM; IC50 (KB 3-1; read-out: pIC50 (converted)): 646 nM; IC50 (MES-SA/Dx5 [1]; read-out: IC50): 1020 nM; IC50 (MES-SA/Dx5 [1]; read-out: pIC50 (converted)): 1000 nM; IC50 ([4]; read-out: IC50): 450 nM; IC50 ([4]; read-out: pIC50 (converted)): 447 nM; IC50 (MES-SA [5]; read-out: IC50): 1420 nM; IC50 (MES-SA [5]; read-out: pIC50 (converted)): 1410 nM; IC50 (A2780; read-out: IC50): 590 nM; IC50 (A2780; read-out: pIC50 (converted)): 575 nM; Ratio IC50 [9]: 1.41
C(=N\Nc1ccccn1)/c1ccc2ccccc2n1,820,430,776,427,–
Cc1ccc(O)c(/C=N/Nc2nc3ccccc3s2)c1,89100,15600,85100,13800,Activity (MES-SA/Dx5 [6]): Active; Ratio IC50 [7]: 5.65
C/C(=N\Nc1ccccn1)c1cc(C)c2ccccc2n1,300,290,288,295,–
NC(=S)N/N=C/c1ncccc1N [TRIAPINE],1300,2520,–,–,Activity (MES-SA/Dx5 [8]): Active
